Assays:
Rattus norvegicus [1] = test: Anticonvulsant activity in Wistar rat assessed as protection against maximal electroshock-induced seizure at 100 mg/kg, po administered 30 mins prior to test relative to control; assay type: functional
How it was run: (§1)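 Male Wistar rats, n = 6 per group; 100 mg/kg given orally as solution in 1% sodium carboxymethyl cellulose, 30 min before maximal electroshock; observed 2 min. E/F is extension phase (s)/flexion phase (s). % protection = (control − test)/control × 100 against vehicle control; phenytoin 100 mg/kg reference; mean values.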

Mus musculus [2] = test: Neurotoxicity in mouse assessed as inability to maintain equilibrium on rod at 100 mg/kg, po after 4 hrs by rotarod test relative to control; assay type: toxicity, organism-based; parameters: dose 100 mg/kg, route oral; details: in vivo
How it was run: (§2)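 Mice pre-trained on accelerating rotorod (10 rpm, rod diameter 3.2 cm), then dosed orally at 100 mg/kg. Neurotoxicity is failure to keep equilibrium on the rod for at least 1 min in each of three trials, checked at 0.5, 1, 2 and 4 h. Reported as animals showing neurotoxicity per number tested (n = 4); phenytoin standard.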

Mus musculus [3] = test: Neurotoxicity in mouse assessed as inability to maintain equilibrium on rod at 100 mg/kg, po after 1 hr by rotarod test relative to control; assay type: toxicity, organism-based; parameters: dose 100 mg/kg, route oral; details: in vivo; how it was run: as §2
Mus musculus [4] = test: Neurotoxicity in mouse assessed as inability to maintain equilibrium on rod at 100 mg/kg, po after 2 hrs by rotarod test relative to control; assay type: toxicity, organism-based; parameters: dose 100 mg/kg, route oral; details: in vivo; how it was run: as §2
Mus musculus [5] = test: Neurotoxicity in mouse assessed as inability to maintain equilibrium on rod at 100 mg/kg, po after 0.5 hrs by rotarod test relative to control; assay type: toxicity, organism-based; parameters: dose 100 mg/kg, route oral; details: in vivo; how it was run: as §2
Rattus norvegicus [6] = test: Anticonvulsant activity in Wistar rat maximal electroshock seizure model assessed as decrease in ratio of extension phase and flexion phase at 100 mg/kg, po administered 30 mins prior to test; assay type: functional; how it was run: as §1

COc1ccc(-c2nnc(N3CCN(S(=O)(=O)c4ccc(C)cc4)CC3)o2)cc1
Activity (Rattus norvegicus [1]): 17.03% | Activity (Mus musculus [2]): 25% | Activity (Mus musculus [3]): 0% | Activity (Mus musculus [4]): 25% | Activity (Mus musculus [5]): 0% | Ratio (Rattus norvegicus [6]): 7.68

COc1ccc(-c2nnc(N3CCN(S(=O)(=O)c4ccc(C(F)(F)F)cc4[N+](=O)[O-])CC3)o2)cc1
Activity (Rattus norvegicus [1]): 77.64% | Ratio (Rattus norvegicus [6]): 1.91

COc1ccc(-c2nnc(N3CCN(S(=O)(=O)c4ccc(Oc5ccccc5)cc4)CC3)o2)cc1
Activity (Rattus norvegicus [1]): 74.31% | Activity (Mus musculus [2]): 0% | Activity (Mus musculus [3]): 0% | Activity (Mus musculus [4]): 0% | Activity (Mus musculus [5]): 0% | Ratio (Rattus norvegicus [6]): 1.96

COc1ccc(-c2nnc(N3CCN(S(=O)(=O)c4ccc(Br)c(C)c4)CC3)o2)cc1
Activity (Rattus norvegicus [1]): 52.42% | Activity (Mus musculus [2]): 0% | Activity (Mus musculus [3]): 0% | Activity (Mus musculus [4]): 0% | Activity (Mus musculus [5]): 0% | Ratio (Rattus norvegicus [6]): 6.29

COc1ccc(-c2nnc(N3CCN(S(=O)(=O)c4ccc(-c5ccccc5)cc4)CC3)o2)cc1
Activity (Rattus norvegicus [1]): 23.34% | Activity (Mus musculus [2]): 0% | Activity (Mus musculus [3]): 0% | Activity (Mus musculus [4]): 0% | Activity (Mus musculus [5]): 0% | Ratio (Rattus norvegicus [6]): 7.11

COc1ccc(-c2nnc(N3CCN(S(=O)(=O)c4ccccc4[N+](=O)[O-])CC3)o2)cc1
Activity (Rattus norvegicus [1]): 59.64% | Activity (Mus musculus [2]): 0% | Activity (Mus musculus [3]): 0% | Activity (Mus musculus [4]): 0% | Activity (Mus musculus [5]): 0% | Ratio (Rattus norvegicus [6]): 5.49

COc1ccc(-c2nnc(N3CCN(S(=O)(=O)c4ccc5ccccc5c4)CC3)o2)cc1
Activity (Rattus norvegicus [1]): 31.54% | Activity (Mus musculus [2]): 25% | Activity (Mus musculus [3]): 0% | Activity (Mus musculus [4]): 25% | Activity (Mus musculus [5]): 0% | Ratio (Rattus norvegicus [6]): 6.96

COc1ccc(-c2nnc(N3CCN(S(=O)(=O)c4ccc(I)cc4)CC3)o2)cc1
Activity (Rattus norvegicus [1]): 50.43% | Activity (Mus musculus [2]): 0% | Activity (Mus musculus [3]): 0% | Activity (Mus musculus [4]): 0% | Activity (Mus musculus [5]): 0% | Ratio (Rattus norvegicus [6]): 6.57

COc1ccc(-c2nnc(N3CCN(S(=O)(=O)c4cc(Cl)sc4Cl)CC3)o2)cc1
Activity (Rattus norvegicus [1]): 73.47% | Activity (Mus musculus [2]): 0% | Activity (Mus musculus [3]): 0% | Activity (Mus musculus [4]): 0% | Activity (Mus musculus [5]): 0% | Ratio (Rattus norvegicus [6]): 2.11

COc1ccc(-c2nnc(N3CCN(S(C)(=O)=O)CC3)o2)cc1
Activity (Rattus norvegicus [1]): 10.63% | Activity (Mus musculus [2]): 25% | Activity (Mus musculus [3]): 0% | Activity (Mus musculus [4]): 25% | Activity (Mus musculus [5]): 0% | Ratio (Rattus norvegicus [6]): 8.15

O=C1NC(=O)C(c2ccccc2)(c2ccccc2)N1 [PHENYTOIN]
Activity (Rattus norvegicus [1]): 75.88% | Activity (Mus musculus [2]): 0% | Activity (Mus musculus [3]): 0% | Activity (Mus musculus [4]): 0% | Activity (Mus musculus [5]): 0% | Ratio (Rattus norvegicus [6]): 1.98

COc1ccc(-c2nnc(N3CCN(S(=O)(=O)c4ccc(C#N)cc4)CC3)o2)cc1
Activity (Rattus norvegicus [1]): 42.4% | Activity (Mus musculus [2]): 0% | Activity (Mus musculus [3]): 0% | Activity (Mus musculus [4]): 0% | Activity (Mus musculus [5]): 0% | Ratio (Rattus norvegicus [6]): 6.34

COc1ccc(-c2nnc(N3CCN(S(=O)(=O)c4ccc(Br)cc4)CC3)o2)cc1
Activity (Rattus norvegicus [1]): 50.79% | Activity (Mus musculus [2]): 0% | Activity (Mus musculus [3]): 0% | Activity (Mus musculus [4]): 0% | Activity (Mus musculus [5]): 0% | Ratio (Rattus norvegicus [6]): 6.51

COc1ccc(-c2nnc(N3CCN(S(=O)(=O)c4cccc(C(F)(F)F)c4)CC3)o2)cc1
Activity (Rattus norvegicus [1]): 53.01% | Activity (Mus musculus [2]): 0% | Activity (Mus musculus [3]): 0% | Activity (Mus musculus [4]): 0% | Activity (Mus musculus [5]): 0% | Ratio (Rattus norvegicus [6]): 6.11

COc1ccc(-c2nnc(N3CCN(S(=O)(=O)c4ccc(C(C)(C)C)cc4)CC3)o2)cc1
Activity (Rattus norvegicus [1]): 17.32% | Activity (Mus musculus [2]): 0% | Activity (Mus musculus [3]): 0% | Activity (Mus musculus [4]): 0% | Activity (Mus musculus [5]): 0% | Ratio (Rattus norvegicus [6]): 7.64

COc1ccc(-c2nnc(N3CCN(S(=O)(=O)c4c(C)noc4C)CC3)o2)cc1
Activity (Rattus norvegicus [1]): 71.25% | Activity (Mus musculus [2]): 0% | Activity (Mus musculus [3]): 0% | Activity (Mus musculus [4]): 0% | Activity (Mus musculus [5]): 0% | Ratio (Rattus norvegicus [6]): 2.34

Reference: ChEMBL document CHEMBL2401686, “Synthesis of novel 1-[5-(4-methoxy-phenyl)-[1,3,4]oxadiazol-2-yl]-piperazine derivatives and evaluation of their in vivo anticonvulsant activity” (Eur J Med Chem, 2013)
